Assays:
[1] = Metabolic stability in human liver microsomes assessed as compound remaining at 2 uM after 45 mins by LC/MS analysis; assay type: ADME, Microsome; settings: read-out: Stability
[2] = Metabolic stability in rat liver microsomes assessed as compound remaining at 2 uM after 45 mins by LC/MS analysis; assay type: ADME, Microsome; settings: read-out: Stability
[3] = target: Mitogen-activated protein kinase 14 (Homo sapiens, UniProt Q16539); assay: Inhibition of p38alpha assessed as phosphorylation of […] after 60 mins by fluorescence assay
In short: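 Cascade assay in which activated p38α (6 pM final) activates unactivated MK2 (1 nM), which phosphorylates FITC-labelled Hsp27 peptide (1 nM) with […]. Inhibitor 0.2–10,000 nM. Room temperature, 60 min, EDTA quench. Phospho-peptide quantified by Caliper LabChip; IC50.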

[4] = Bioavailability in iv and po dosed Sprague-Dawley rat; assay type: ADME, organism-based; settings: in vivo
PBMC = assay: Antiinflammatory activity in human PBMC assessed as inhibition of LPS-induced TNFalpha production treated 1 hr before LPS challenge measured after 18 hrs; assay type: functional, cell-based
In short: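 PBMCs isolated by Ficoll from heparinized blood of two healthy donors, in DMEM with 5% endotoxin-free FBS, 2.5 × 10⁵ cells/well. Pretreated 1 h with compound (0.0001–25 µM range), then stimulated 18 h with 22 ng/ml LPS. Final DMSO 0.25%. Secreted TNFα measured by MSD; IC50 reported.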

[5] = Half life in iv and po dosed Sprague-Dawley rat; assay type: ADME, organism-based; settings: in vivo
[6] = Solubility of the compound; assay type: physicochemical
[7] = Clearance in iv and po dosed Sprague-Dawley rat; assay type: ADME, organism-based; settings: in vivo
Rattus norvegicus [8] = assay: Antiinflammatory activity in Lewis rat assessed as inhibition of LPS-induced TNFalpha production at 5 mg/kg, po administered 6 hrs before LPS challenge by ELISA; assay type: functional
In short: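 Adult male Lewis rats (225–250 g), fasted 18 h with free access to water. Compound or vehicle given by oral gavage (1 mL). LPS (E. coli 0111:B4) given 1 mg/kg i.v. in saline 2, 4 or 6 h later. Serum taken by cardiac puncture 90 min after LPS. TNFα quantified against a recombinant rat TNF standard curve with a four-parameter fit. Two vehicle groups per experiment, three experiments.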

Rattus norvegicus [9] = assay: Antiinflammatory activity in Lewis rat assessed as inhibition of LPS-induced TNFalpha production at 15 mg/kg, po administered 4 hrs before LPS challenge by ELISA

Mitogen-activated protein kinase 14, sequence (Q16539 whole entry): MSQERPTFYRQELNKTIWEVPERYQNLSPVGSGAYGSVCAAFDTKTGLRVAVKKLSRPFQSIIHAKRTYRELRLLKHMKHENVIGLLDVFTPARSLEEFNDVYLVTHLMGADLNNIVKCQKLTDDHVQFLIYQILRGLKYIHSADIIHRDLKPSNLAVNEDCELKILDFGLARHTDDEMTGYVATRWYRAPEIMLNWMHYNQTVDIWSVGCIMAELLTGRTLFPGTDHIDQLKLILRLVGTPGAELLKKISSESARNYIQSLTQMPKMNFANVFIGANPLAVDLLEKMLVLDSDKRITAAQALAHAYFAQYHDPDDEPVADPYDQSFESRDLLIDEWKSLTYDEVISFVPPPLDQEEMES

| Compound | remaining at 0.75 h, 2 µM [1] [%] | remaining at 0.75 h, 2 µM [2] [%] | IC50 [3] [nM] | bioavailability [4] [%] | IC50 (PBMC) [nM] | half-life [5] [h] | solubility [6] [µg/mL] | clearance [7] [mL/min/kg] | inhibition in vivo at 5 mg/kg (Rattus norvegicus [8]) [%] | inhibition in vivo at 15 mg/kg (Rattus norvegicus [9]) [%] |
| --- | --- | --- | --- | --- | --- | --- | --- | --- | --- | --- |
| Cc1cc(OCc2ccc(F)cc2F)c(Cl)c(=O)n1-c1c(F)cccc1F | 74 | 87 | 4 | 21 | 17 | 1.8 | < 10 | 12.8 | 83 |  |
| CN(C)Cc1cc(OCc2ccc(F)cc2F)c(Br)c(=O)n1-c1c(F)cccc1F | 0 | 0 | 6 |  | 50 |  |  |  |  | 69 |

Source: ChEMBL document CHEMBL1795280, “Design, synthesis and activity of a potent, selective series of N-aryl pyridinone inhibitors of p38 kinase” (Bioorg Med Chem Lett, 2011)
